# High-throughput results deposited in PubChem by Broad Institute.
# INS-1E GSIS act: GLuc luminescence reporter in INS-1E cells, primary screen for activators of glucose-dependent secretion of insulin | INS-1E GLuc reporter insulin secretion, 2-3 h | activation, % at 16.6 µM | 370,000 compounds, 0.61% hits;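 active = lowest replicate activation of at least 40%, so every replicate reaches that level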;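 note: 0% = median of neutral control wells and 100% = median of IBMX positive control wells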
# CDK5 p35 inh: inhibitors of human CDK5/p35 kinase, primary screen, biochemical, single concentration; Cyclin-dependent kinase 5 (Homo sapiens) + Cyclin-dependent kinase 5 activator 1 (Homo …; Recombinant CDK5/p35, ADP-Glo luminescence, 60 min; inhibition, % at 10 µM; 330,000 compounds, 0.01% hits; AID 488839, 2010;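 active = highest replicate inhibition of at least 50% and at least 75% of replicates reaching 50%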;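 note: plate controls were DMSO neutral control for no effect and GW8510 at 10 µM for full effect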
# Target sequence (Q00535 whole entry, looked up): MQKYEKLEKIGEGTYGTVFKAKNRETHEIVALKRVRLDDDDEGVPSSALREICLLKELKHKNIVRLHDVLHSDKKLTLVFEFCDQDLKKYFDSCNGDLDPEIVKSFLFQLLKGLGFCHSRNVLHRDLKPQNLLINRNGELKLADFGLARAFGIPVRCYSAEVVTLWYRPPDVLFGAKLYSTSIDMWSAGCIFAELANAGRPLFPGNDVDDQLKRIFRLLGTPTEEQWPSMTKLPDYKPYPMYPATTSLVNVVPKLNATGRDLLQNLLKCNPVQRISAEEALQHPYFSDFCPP
# Target sequence (Q15078 whole entry, looked up): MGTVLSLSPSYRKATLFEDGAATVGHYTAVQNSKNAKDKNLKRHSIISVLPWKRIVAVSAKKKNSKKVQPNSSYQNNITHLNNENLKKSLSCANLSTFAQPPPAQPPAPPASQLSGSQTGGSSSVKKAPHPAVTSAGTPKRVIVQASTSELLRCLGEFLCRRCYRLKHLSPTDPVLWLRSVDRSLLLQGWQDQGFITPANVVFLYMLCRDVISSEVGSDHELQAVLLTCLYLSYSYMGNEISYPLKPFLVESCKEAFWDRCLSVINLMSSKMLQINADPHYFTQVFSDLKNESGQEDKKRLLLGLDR
# PAX8 reporter: inhibitors of PAX8-driven TPO luciferase reporter, primary screen, RMG-I cells, single concentration; SteadyGlo, 24 h; inhibition, % at 12.6 µM; 360,000 compounds, 1.2% hits; AID 652154, 2013;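 active = mean replicate inhibition at least 60% with every replicate also reaching 60%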;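 note: luciferase light reporting Pax8 driven TPO promoter activity; plate controls were median of neutral control wells for no effect and mitoxantrone controls for full effect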
# dFosB activator: activators of delta FosB homodimer, primary screen, biochemical, fluorescence polarization, TAMRA-CDK5 oligo, single point; Protein FosB (Mus musculus), P13346; 340,000 compounds, 0.99% hits; activation, % at 25 µM; purified delta FosB; percent of positive-control signal above neutral wells;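 active = mean activation above about 17%, with every replicate also reaching it, limit read from the data, passing the limit was not always enough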
# Cneo AK release: Cryptococcus neoformans cell lysis inducers, primary screen, AK release luminescence, single concentration; C. neoformans lysis, adenylate kinase release luminescence, 4 h; normalised: neutral wells 0, clomiphene wells 100; lysis activity, % at 15 µM; 360,000 compounds, 0.2% hits;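 active = mean lysis activity across replicates of at least 80%, whatever share of replicates individually reach that level; inactive = mean lysis activity below 80%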
#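 read-out = cell lysis signal | test system = log-phase Cryptococcus neoformans yeast cells | input = cells at 5 × 10^6 per mL | medium = fresh YPD growth medium | signal = luminescent adenylate kinase detection reagent | timing = 4 h at 37 °C static, read 1 h later | dosing = single dose | controls = Clomiphene as positive lysis control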
# Env fusion inh: inhibitors of HIV-1 Env-driven cell-cell fusion, primary screen, HeLa-JRFL effector, CEM21 target cells, luciferase; inhibition, % at 12.3 µM; 360,000 compounds, 1.1% hits; AID 651610, 2012;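 active = mean replicate inhibition score of at least 50 and every replicate individually at or above 50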;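 note: 0% = plate neutral controls and 100% = maraviroc near 300 nM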
# Starred values were filed as active, the others as inactive; nt = no result shown; ! = repeats disagree; [ ] = dose if it differs, or a comment. The list is not random: actives were taken first. Their share in the collection is about 2.9%.
SMILES,INS-1E GSIS act,CDK5 p35 inh,PAX8 reporter,dFosB activator,Cneo AK release,Env fusion inh
NS(=O)(=O)c1cccc(NC(=O)CSc2nn(-c3ccccc3)c(=S)s2)c1,15,1,-19,-10,-1,27
CC(C)=C[C@H]1C[C@H](C)[C@H]2CC[C@H](C)c3c(O[C@@H]4OC[C@@H](O)[C@H](O)C4O)c(O)c(C)c1c32 (some centres not stated),122*,-1,16,5,4,-11
CCN1CCN(c2nc(-c3ccccn3)nc3ccccc23)CC1,nt,-1,nt,-8,-5,-16
O=C(C[C@@H]1CC[C@@H](NC(=O)NC2CCCCC2)[C@H](CO)O1)NCc1ccc(F)cc1,-6,nt,8,nt,-6,-5[16.7 µM]
CCN(CC)S(=O)(=O)c1ccc(NC(=O)Cn2c(=O)oc3ccccc32)cc1,-4,0,2,4,2,-6
O=C(NCC(=O)N(c1ccc(F)cc1)C(C(=O)NC1CCCC1)c1cccnc1)c1cccs1 (configuration not stated),2,-2,8,0,-1,9
COc1cc(-c2noc(C)c2/C=C/c2ccc(N)cc2)cc(OC)c1OC,nt,-3,79*,-15,3,nt
COc1ccc([C@H]2CC(=O)C=C(c3cccc(C(C)C)c3)C2)cc1OC,-7,-3,35,-10,-4,63*
COc1ccc(C(=O)Nc2ccccc2C(=O)NCC2CCCO2)cc1 (configuration not stated),52*,0,-4,-7,-2,5
FC(F)(F)c1cc(-c2ccccc2)nc(N2CCCCC2)n1,-8,0,nt,3,0,nt
Nc1ccc(O)cc1C(=O)OCC(=O)c1ccc(C2CCCCC2)cc1,8,-1,4,-8,nt,84*
C[C@@H]1CN([C@@H](C)CO)S(=O)(=O)c2ccc(C#CCN(C)C)cc2O[C@@H]1CN(C)Cc1ccccc1,12,nt,-10,nt,9,-23[16.7 µM]
Cc1ccc(S(=O)(=O)N[C@H]2C=C[C@H](CC(=O)N3CCC(Cc4ccccc4)CC3)O[C@H]2CO)cc1,-17,nt,-14,nt,3,76*[16.7 µM]
O=C(NCc1nnnn1-c1ccc(F)cc1)c1ccc([N+](=O)[O-])o1,11,1,70*,2,nt,-33
COc1cc(C)c(S(=O)(=O)N2CCN=C2c2ccccc2)cc1C,33,-4,12,-1,nt,0
O=C(NCC[C@@H]1CC[C@@H](NS(=O)(=O)c2cccc(F)c2)[C@@H](CO)O1)c1cnccn1,0,nt,-11,nt,-2,-5[16.7 µM]
Clc1ccc2c(N/N=C/c3ccccc3Br)ccnc2c1,-13,0,20,46*,-1,nt
CN(/N=C/c1ccc(O)cc1O)c1nc(-c2ccccc2)cc(-c2ccccc2)n1,16,-1,158*,4,3,nt
Cc1noc(C)c1S(=O)(=O)Nc1ccc2c(c1)CC(=O)N([C@@H](C)CO)C[C@@H](C)[C@H](CN(C)Cc1ccc(Cl)c(Cl)c1)O2,-8,nt,88*,nt,-2,85*[16.7 µM]
CN1c2ccc(-c3ccc(F)cc3)cc2[C@@H]2[C@@H](CCN2S(=O)(=O)c2cccc(F)c2)[C@@H]1CO,-16,nt,-7,nt,1,nt
Oc1ccccc1-c1cc(-c2cccc(F)c2)n[nH]1,nt,2,nt,3,-8,-330
Cc1cc(C)n(-c2nc(SCC(=O)O)c3c4c(sc3n2)COC(C)(C)C4)n1,43*,0,0,-17,nt,22
COC(=O)C1=C(C)N(Cc2ccc(C(F)(F)F)cc2)C(=NCc2ccccc2C(F)(F)F)NC1c1cccc(Cl)c1 (configuration not stated),242*,nt,-20,nt,nt,-89
COc1ccc(S(=O)(=O)N(C)C[C@@H]2Oc3ccc(NC(=O)Nc4ccc(C(F)(F)F)cc4)cc3C(=O)N([C@@H](C)CO)C[C@@H]2C)cc1,-8,nt,nt,nt,0,67*[16.7 µM]
Clc1ccc(OCc2nnc(SCc3nc4ccccc4[nH]3)n2Cc2ccco2)cc1,nt,-3,45,-16,-2,56*
SMILES,INS-1E GSIS act,CDK5 p35 inh,PAX8 reporter,dFosB activator,Cneo AK release,Env fusion inh
CCCC(=O)Nc1ccc(N2CCN(S(C)(=O)=O)CC2)cc1,53*,-1,7,1,nt,24
COc1cc2[nH]c3c(Cl)ncnc3c2cc1OC,54*,0,-47,-1,3,-12
Cc1nc(N)nc(N)c1-c1ccc(Cl)c(Cl)c1,nt,-1,54,-6,nt,-16
C[C@@H]1CN([C@@H](C)CO)S(=O)(=O)c2ccc(C#C[C@@H](C)O)cc2O[C@@H]1CN(C)C(=O)CC1CC1,21,nt,nt,nt,7,-22[16.7 µM]
CCOC(=O)N1CCN(C(=O)c2cc3c(=O)n(C)c4ccccc4c3n2C)CC1,15,0,19,-10,-3,66*
CCCN(C)C[C@@H]1Oc2ncc(-c3ccccc3)cc2C(=O)N([C@H](C)CO)C[C@@H]1C,-16,nt,-7,nt,-14,-5[16.7 µM]
COc1ccc([C@H]2/C=C\CN(C(=O)C3CC3)[C@@H](C)C(=O)N2Cc2ccc(F)cc2)cc1,-18,0,-5,5,1,70*
COc1ccc(NC(=O)Nc2ccc3c(c2)C(=O)N([C@H](C)CO)C[C@H](C)[C@@H](CN(C)C(=O)c2ccccc2)OCCCC[C@H](C)O3)cc1,-2,nt,4,nt,1,-50[16.7 µM]
Cc1ccc(NC(=O)Cn2nnc(C(=O)NCc3cccs3)c2N)c(C)c1,-9,2,8,13,1,-4
COc1cc(CN2CCCC(C(=O)c3ccc4c5c(cccc35)CC4)C2)cc(OC)c1O (configuration not stated),-17,0,17,-11,nt,56*
O=C(N[C@@H]1CC[C@@H](CCn2cc(Cc3ccccc3)nn2)O[C@@H]1CO)c1cnccn1,2,nt,-1,nt,5,-44[16.7 µM]
Cc1noc(C)c1S(=O)(=O)N(C)C[C@@H]1Oc2c(NS(=O)(=O)c3cccs3)cccc2C(=O)N([C@H](C)CO)C[C@@H]1C,-18,nt,nt,nt,nt,nt
COc1ccc(C(=O)NNC(=O)Cc2nc3ccccc3n2C)cc1,-3,-2,68*,1,1,15
C[C@H]1CN([C@@H](C)CO)C(=O)c2c(c3ccccc3n2C)-c2ccccc2CO[C@H]1CN(C)C(=O)CCC(F)(F)F,7,nt,-23,nt,-3,63*[16.7 µM]
COc1ccc(NC(=O)N(C)C[C@@H]2Oc3ccc(NC(=O)Nc4ccc(F)cc4)cc3C(=O)N([C@@H](C)CO)C[C@@H]2C)cc1,-11,nt,nt,nt,1,-13[16.7 µM]
C[C@H](CO)N1C[C@H](C)[C@H](CN(C)CC2CC2)OCCCC[C@H](C)Oc2ccc(NC(=O)Nc3cccc4ccccc34)cc2C1=O,1,nt,0,nt,4,62*[16.7 µM]
